RAM network inh: inhibitors of the yeast RAM network, primary screen, dse1pr::URA3 reporter, 5-FOA selection | S. cerevisiae dse1pr::URA3 reporter, 5-FOA growth OD615, 2 d; analog-sensitive cbk1-as2 kinase mutant strain | inhibition, % at 50 µM | hit rate 1.8% among 190,000 | AID 868, 2007;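 active means inhibition above a set limit, 3 SD over mean compound inhibition, cut at about 8.4% in these data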;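 further: 0% = DMSO-only wells with no growth and 100% = 10 µM 1-NA-PP1 full growth; inhibition rescues growth on 5-FOA so higher OD means more RAM inhibition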
NPY1 pot ag: NPY-Y1 receptor potentiators or agonists, primary screen, cell-based | NPY-Y1 expressing cells, potentiator/agonist activation | hit rate 0.37% among 220,000 | activation, % at 3.6 µM | Neuropeptide Y receptor type 1 (Homo sapiens), P25929; in the data active means activation above about 33%, passing the limit was not always enough;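 further: cells stimulated with NPY at EC10 then isoproterenol at EC100; 0% = low agonist plus stimulus and 100% = saturating agonist plus stimulus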
Target sequence (P25929 whole entry, looked up): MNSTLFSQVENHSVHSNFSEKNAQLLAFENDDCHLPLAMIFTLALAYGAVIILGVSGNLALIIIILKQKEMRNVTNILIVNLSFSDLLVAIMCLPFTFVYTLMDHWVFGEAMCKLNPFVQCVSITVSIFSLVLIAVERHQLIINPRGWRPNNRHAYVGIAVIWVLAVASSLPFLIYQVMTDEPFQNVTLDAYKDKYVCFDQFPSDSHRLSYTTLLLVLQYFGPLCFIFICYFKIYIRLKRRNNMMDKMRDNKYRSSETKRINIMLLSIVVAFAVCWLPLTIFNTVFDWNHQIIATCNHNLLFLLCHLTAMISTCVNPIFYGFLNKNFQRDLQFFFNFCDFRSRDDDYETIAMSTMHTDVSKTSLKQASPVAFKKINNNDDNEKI
NPY Y2 blocker: NPY-Y2 receptor antagonists, primary screen, cell-based | hit rate 0.99% among 140,000 | AID 793, 2007 | NPY-Y2 expressing cells, antagonist mode | inhibition, % at 2.7 µM; in the data active means inhibition above about 17%;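 further: 0% = vehicle with agonist challenge and 100% = reference antagonist with challenge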
NPY Y1 blocker: NPY-Y1 receptor antagonists, primary screen, cell-based; hit rate 1% among 200,000; HEK293-CNG Y1 cells, membrane potential fluorescence; NPY at EC95, then isoproterenol; Neuropeptide Y receptor type 1 (Homo sapiens), P25929; inhibition, % at 3.6 µM;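 active means inhibition above the campaign mean inhibition of all tested compounds plus 3 SD, cut at about 20% in these data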;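 further: 0% = DMSO wells given NPY plus isoproterenol and 100% = isoproterenol alone without NPY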
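Assay system: HEK293 cells with Y1 receptor plus CNG channel | Probe or stimulus: NPY (25 nM), isoproterenol (1 µM), Ro 20-1724 (25 µM) | Timing: Compound incubation 1 h at room temperature, readout 45 min post-stimulation | Measured by: Membrane-potential fluorescent dye readout | Benchmarks: High control isoproterenol alone, low control NPY with isoproterenol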
NPY2 pot ag: NPY-Y2 potentiators or agonists, primary screen, cell-based; Neuropeptide Y receptor type 2 (Homo sapiens), P49146; cells expressing NPY-Y2, potentiator/agonist read-out; activation, % at 3.6 µM; hit rate 0.45% among 220,000; in the data active means activation above about 27%;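 further: cells stimulated with NPY near EC25 plus isoproterenol at EC100; 0% = vehicle plus submaximal agonist and 100% = vehicle plus saturating agonist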
WT yeast gro inh: growth inhibition of WT strain, primary screen, mitochondrial fusion inhibitor project, WT and mutant strains, chemical genetic | mitochondrial fusion phenotypic screen | AID 1362, 2008 | hit rate 2.1% among 190,000 | inhibition, % at 10 µM; in the data active means inhibition above about 58%; tested in S. cerevisiae
* = called active by the depositor; x = not tested or not shown. Most compounds without a hit are left out; they make up all but 4.9% or so of the library.

SMILES	RAM network inh	NPY1 pot ag	NPY Y2 blocker	NPY Y1 blocker	NPY2 pot ag	WT yeast gro inh
CC(C)N(C(=S)Nc1cccc(C(F)(F)F)c1)C(C)c1ccccn1 (configuration not stated)	-2.2	11.9	x	0.4	14.8	74.0*
Cc1cccc(C)c1OCC(O)Cn1nnc2ccccc21 (configuration not stated)	1.1	-16.7	1.8	7.8	-21.0	-10.8
COc1cc(-c2noc(CCC(N)=O)n2)cc(OC)c1OC	-0.7	-17.5	0.3	-2.7	-9.5	4.7
COc1ccc(OC)c(-c2cc(C(=O)N3CCN(c4ncccn4)CC3)c3ccccc3n2)c1	0.8	-11.2	6.2	-1.0	-6.6	31.0
O=C(O)CCCCn1c(SCC(=O)Nc2ccccc2C(F)(F)F)nc2ccsc2c1=O	8.7*	-4.4	5.3	6.0	-5.9	3.0
CC(=O)Nc1ccc(C(=O)Nc2nc(-c3ccccn3)cs2)cc1	3.2	-11.9	x	-2.2	-24.5	7.2
COCCNCCCCOc1c(Cl)cc(C)cc1Br	-0.4	-17.0	7.3	14.1	-15.8	13.1
COc1ccc(Cl)cc1S(=O)(=O)N1CCN(Cc2ccc3c(c2)OCO3)CC1	0.4	-15.5	2.6	5.5	-7.3	65.4*
O=C(Nc1ccccc1)c1c(F)c(F)c(F)c(F)c1F	0.5	2.6	-0.2	3.1	-0.2	6.3
c1ccc(Nc2nc3ccccc3o2)cc1	-0.5	4.2	1.3	-6.2	-1.5	17.9
O=[N+]([O-])c1cc(S(=O)(=O)N2CCCC2)ccc1NCCc1ccccc1	9.7*	5.1	0.2	-3.9	1.0	-21.2
CNC(=S)N(CCc1ccc(S(N)(=O)=O)cc1)C1CC(=O)N(c2ccccc2F)C1=O (configuration not stated)	9.4*	2.1	x	5.8	-2.9	-10.9
COc1cc2ccccc2cc1C(=O)Nc1ccccc1N1CCN(S(C)(=O)=O)CC1	4.0	5.7	-1.0	-12.5	-6.3	47.9
CCOCCn1c(CN2CCN(c3ccc(OC)cc3)CC2)nc2c1c(=O)n(C)c(=O)n2C	x	-20.8	4.7	-0.5	-14.4	x
CCOc1ccc(NS(=O)(=O)c2ccc3[nH]cc(C(=O)NCC4CCCO4)c(=O)c3c2)cc1 (configuration not stated)	9.3*	-3.3	1.1	1.4	2.2	-11.9
Oc1ccccc1/C=N/Nc1nc2ccccc2o1	x	12.6	x	x	5.1	x
Cc1ccc(-c2nnn(CC(=O)N(c3ccccc3F)C(C(=O)NC3CCCC3)c3ccco3)n2)o1 (configuration not stated)	8.2	-12.1	3.2	7.6	-2.1	-14.2
CC/C(=N\NC(=S)Nc1ccc(OC)cc1)c1ccc(OC(F)F)cc1	-0.4	-6.0	10.1	9.6	14.6	48.6
Cc1ccc(NC(=O)NC(=O)CN2C(=O)NC3(CCCCCCC3)C2=O)c(C)c1	6.9	39.5*	4.7	7.8	-5.6	18.7
Cc1ccc(C)c(Sc2ccc(NC(=O)CCl)cc2)c1	-0.8	3.9	3.2	-0.2	8.3	68.8*
CC/C(=N\NC(=S)Nc1cccc(C)c1)c1ccccc1	0.8	6.2	x	-2.8	6.6	71.2*
COc1cccc(/C=N/NC(N)=S)c1OCc1ccccc1Cl	8.8*	7.5	4.7	10.0	-7.2	-5.3
COc1ccc(-c2csc(NC(=O)COc3ccc(N(C)S(=O)(=O)c4ccc(C)cc4)cc3)n2)cc1	3.8	-18.3	0.6	8.5	-13.8	-5.2
Clc1ccc(-c2nnnn2-c2ccc(Cl)c(Cl)c2)cc1Cl	0.1	-64.3	4.7	4.7	-25.2	79.4*
CC(OC(=O)C1=COCCO1)C(=O)Nc1ccc(Oc2ccccc2)cc1 (configuration not stated)	10.4*	-16.2	-1.7	4.2	-4.9	-9.1
O=C(CSc1nnc(-c2ccccc2)c2ccccc12)NCC1CCCO1 (configuration not stated)	-0.8	-0.3	x	-1.4	2.6	0.6
Cc1ccccc1CS(=O)(=O)c1nnc([C@H](CC(C)C)NC(=O)OC(C)(C)C)o1	1.1	5.7	0.5	-2.1	0.6	75.1*
O=C(CCc1nc(-c2cccs2)no1)NCc1ccc(F)cc1Cl	1.9	-9.7	5.4	6.1	-21.8	5.3
O=C(Nc1cccc(C(F)(F)F)c1)c1cccnc1NCCc1ccccc1	-1.6	-7.5	0.5	2.5	-2.2	86.9*
